Bioassay records as filed in PubChem.
This is a sample that favours compounds with a hit; in the whole collection about 4% have one here.
TAAR1 ag = human TAAR1 agonists, primary screen, Fluo-8 calcium fluorescence, CHO RD-HGA16 cells. activation, % at 3 µM. 360,000 compounds, 0.99% hits. vehicle wells 0%, saturating PEA agonist 100%;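 active = activation above the mean activation of all test compounds in the run plus 3 SD, cut at about 38% in these data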
Target sequence (Q96RJ0 whole entry, looked up): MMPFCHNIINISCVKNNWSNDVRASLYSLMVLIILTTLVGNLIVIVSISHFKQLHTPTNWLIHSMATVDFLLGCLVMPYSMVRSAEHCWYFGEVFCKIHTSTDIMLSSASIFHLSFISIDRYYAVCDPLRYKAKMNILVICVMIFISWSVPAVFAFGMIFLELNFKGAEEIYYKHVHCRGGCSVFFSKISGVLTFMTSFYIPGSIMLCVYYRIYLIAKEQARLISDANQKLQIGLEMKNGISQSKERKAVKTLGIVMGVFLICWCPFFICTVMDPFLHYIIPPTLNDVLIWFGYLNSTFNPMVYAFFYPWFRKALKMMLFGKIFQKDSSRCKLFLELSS
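Test system: RD-HGA16 (CHO) cells co-expressing Gα16 and hTAAR1 / Benchmarks: DMSO vehicle as 0%, PEA at EC100 as 100% / Repeats: no replicates (n 1) / Measure: % activation from peak over basal fluorescence ratio, DMSO-to-PEA scaled / Timing: 17-24 h plating, Fluo-8 75 min 37 °C, 30 min RT / Technique: kinetic Fluo-8 calcium fluorescence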
TAAR1 antagonist = human TAAR1 antagonists, primary screen, Fluo-8 calcium fluorescence, CHO RD-HGA16 cells; antagonist; inhibition, % at 3 µM; 360,000 compounds, 1.5% hits;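 active = inhibition above a per-plate cutoff, the mean inhibition of test compounds on that plate plus 3 SD, cut at about 49% in these data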;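 note: 0% = DMSO plus EC80 beta-PEA response and 100% = DMSO alone without agonist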
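Assay system: RD-HGA16 CHO cells with stable hTAAR1 and Gα16 / Reagent: EC80 β-phenethylamine stimulus / Doses: 3 µM, single point / Timing: dye loading 75 min at 37 °C, then 30 min room temperature / Measured by: Fluo-8 intracellular calcium dye fluorescence, real-time kinetic reads / Controls: vehicle wells and EC80 agonist wells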
CHO parental Ca = ATP-evoked calcium signal inhibitors, parental CHO, primary screen, counter-screen for OX1R antagonist project, cell-based, fluorescence, Fluo-8 calcium dye; inhibition, % at 5.6 µM; parental CHO-K1, ATP-induced calcium, Fluo-8 fluorescence; AID 463079, 2010; 330,000 compounds, 0.63% hits;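 active = inhibition above that plate's mean sample inhibition plus 3 SD, cut at about 26% in these data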;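 note: 0% = ATP-challenged DMSO wells and 100% = DMSO wells without ATP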
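Material – parental CHO cells · Reagent – ATP stimulus · Compound – single nominal dose of 5.6 µM per compound · Detection – Fluo-8 fluorescence · Read-out basis – percent inhibition of calcium signal · Controls – ATP-challenged DMSO wells low, unchallenged DMSO wells high · Repeats – no replicates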
OX1R antag-1 = OX1R (HCRTR1) antagonists, primary screen, fluorescence, CHO/OX1R cells, Fluo-8 calcium, orexin A; Orexin/Hypocretin receptor type 1 (Homo sapiens), O43613; Fluo-8 calcium fluorescence; inhibition, % at 5 µM; 330,000 compounds, 0.43% hits; AID 434989, 2010;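 active = inhibition above its plate's threshold, mean inhibition of all tested compounds on the plate plus 3 SD, cut at about 37% in these data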;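 note: 0% = orexin A challenge wells and 100% = SB-334867-A antagonist wells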
OX1R antag-2 = antagonists of human orexin 1 receptor (OX1R). Orexin/Hypocretin receptor type 1 (Homo sapiens), O43613. OX1R-expressing cells, FRET antagonist read-out. inhibition, % at 6.6 µM. 330,000 compounds, 1.8% hits. AID 485270, 2010; in the data active = inhibition mostly above about 38%, no sharp cut-off; inactive = mostly below about 40%;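 note: 0% = agonist challenge alone and 100% = reference antagonist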
NTR1 agonist = agonists of human NTR1, primary screen, imaging, U2OS cells, beta-arrestin-GFP, high content. Neurotensin receptor type 1 (Homo sapiens), P30989. NTR1-U2OS beta-arrestin-GFP spot imaging, agonist mode. activation, % at 20 µM. 330,000 compounds, 0.17% hits;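 active = activation at or above 40% of the spot to cytoplasm intensity ratio, with at least 20 cells analyzed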;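 note: 0% = DMSO without peptide and 100% = 100 nM NTR1 peptide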
Target sequence (P30989 whole entry, looked up): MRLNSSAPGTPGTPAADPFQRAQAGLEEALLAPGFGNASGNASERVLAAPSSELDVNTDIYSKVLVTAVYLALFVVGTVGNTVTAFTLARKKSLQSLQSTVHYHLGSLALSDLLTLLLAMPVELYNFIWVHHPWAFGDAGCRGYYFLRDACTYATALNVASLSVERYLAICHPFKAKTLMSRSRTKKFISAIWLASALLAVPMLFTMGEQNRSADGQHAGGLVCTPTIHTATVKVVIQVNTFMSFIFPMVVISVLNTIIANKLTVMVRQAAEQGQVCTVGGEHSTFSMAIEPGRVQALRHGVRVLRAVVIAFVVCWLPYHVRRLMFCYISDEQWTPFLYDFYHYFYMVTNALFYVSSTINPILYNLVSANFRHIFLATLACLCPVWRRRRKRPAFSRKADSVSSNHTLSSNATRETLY
TAAR1 ag conf = human TAAR1 agonists, retest of hits, confirmation, Fluo-8 calcium fluorescence, CHO RD-HGA16 cells. shares compounds with TAAR1 ag. scaled: DMSO 0%, maximal phenethylamine 100%. activation, % at 3 µM. 2,400 compounds, 82% hits. AID 651783, 2012;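 active = activation above a cutoff set at the run's mean compound activation plus 3 SD, cut at about 39% in these data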
Ga16 nonsel ag = nonselective calcium mobilization agonists, CHO-Ga16 cells, counter-screen for hTAAR1 agonist project, cell-based, fluorescence, CHO-Ga16 parental line; shares compounds with TAAR1 ag; Fluo-8 calcium fluorescence; normalized to maximal ATP response, DMSO zero; activation, % at 3 µM; 2,400 compounds, 50% hits;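 active = activation above the run cutoff, the mean activation over all tested wells plus 3 SD, cut at about 12% in these data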;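 note: 0% = DMSO wells and 100% = maximal ATP response on the peak over basal ratio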
TAAR1 desens = TAAR1 desensitization by agonist hits, confirmation, counter-screen for TAAR1 agonist project, cell-based, fluorescence, tachyphylaxis | inhibition, % at 3 µM | AID 651951, 2012 | shares compounds with TAAR1 ag | CHO RD-HGA16 hTAAR1, Fluo-8 calcium, beta-PEA response inhibition | 2,400 compounds, 46% hits;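 active = inhibition above the run cutoff, the mean inhibition of all test compounds plus 3 SD, cut at about 49% in these data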;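 note: beta-PEA stimulus applied at its EC80; loss of beta-PEA calcium signal after compound pretreatment read as receptor desensitization; 0% = DMSO with beta-PEA at EC80 and 100% = DMSO alone without agonist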
Ga16 nonsel ant = inhibition of ATP-evoked calcium response in CHO-Ga16 cells, counter-screen for TAAR1 agonist project, cell-based, fluorescence | inhibition, % at 3 µM | CHO-Ga16 ATP-induced calcium, Fluo-8 fluorescence | shares compounds with TAAR1 ag | 2,400 compounds, 39% hits;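 active = inhibition above the plate's mean compound inhibition plus 3 SD, computed per plate, cut at about 22% in these data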;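 note: 0% = EC80 ATP with DMSO and 100% = DMSO wells without ATP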
The depositor's hits bear a star.

Results for COc1cc(-c2noc(C)c2-c2ccc(N(C)C)nc2)cc(OC)c1OC ?
TAAR1 ag: 96*; TAAR1 antagonist: 54*; CHO parental Ca: -6; OX1R antag-1: -2; OX1R antag-2: 75*; NTR1 agonist: 3; TAAR1 ag conf: 84*; Ga16 nonsel ag: 48*; TAAR1 desens: 54*; Ga16 nonsel ant: 31*

What do the screens show for `CC(C)(C)OC(=O)CC[C@@H](C(=O)NCCCCCCCCCCC(=O)N1CCN(C(=O)OC(C)(C)C)CC1)n1cc(CCCCCNC(=O)OC(C)(C)C)nn1`?
TAAR1 ag: 8; TAAR1 antagonist: 42; CHO parental Ca: -21; OX1R antag-1: -31; OX1R antag-2: 26; NTR1 agonist: 0

What do the screens show for `O=C(CCN1CCC(c2ccccc2)C1)c1ccc2c(c1)OCCO2` (stereo unspecified)?
TAAR1 ag: 83*; TAAR1 antagonist: 83*; CHO parental Ca: -19; OX1R antag-1: -21; OX1R antag-2: 20; NTR1 agonist: -3; TAAR1 ag conf: 80*; Ga16 nonsel ag: 6; TAAR1 desens: 86*; Ga16 nonsel ant: 11

Results for CC(=O)Nc1cccc(NC(=O)c2ccc(S(=O)(=O)NCc3ccco3)cc2)c1 ?
TAAR1 ag: 1; TAAR1 antagonist: -15

How did O=C(NCCc1ccccc1Cl)[C@@H]1CCCN1C(=O)[C@@H](NS(=O)(=O)c1ccc(F)cc1F)c1ccccc1 do in these assays?
TAAR1 ag: 41*; TAAR1 antagonist: 55*; TAAR1 ag conf: 57*; Ga16 nonsel ag: 3; TAAR1 desens: 69*; Ga16 nonsel ant: 17

Results for CCCCNc1ccc2c3c(cccc13)C(=O)N(CCCC)C2=O ?
TAAR1 ag: 498*; TAAR1 antagonist: 108*; TAAR1 ag conf: 182*; Ga16 nonsel ag: 288*; TAAR1 desens: 90*; Ga16 nonsel ant: 95*

Results for CCOc1ccccc1N(C)C(=O)Cn1ncc2c([nH]c3ccc(C)cc32)c1=O ?
TAAR1 ag: 6; TAAR1 antagonist: 19; CHO parental Ca: -22; OX1R antag-1: -12; OX1R antag-2: 13; NTR1 agonist: 3

How did COc1cccc(NC(=O)CN(C)C(=O)C23CC4CC(CC(Cl)(C4)C2)C3)c1 do in these assays?
TAAR1 ag: 6; TAAR1 antagonist: 1; CHO parental Ca: -16; OX1R antag-1: -6; OX1R antag-2: 10; NTR1 agonist: 4

What do the screens show for `CCc1cc2c(NCCC(=O)O)nc(C)nc2s1`?
TAAR1 ag: 49*; TAAR1 antagonist: -7; CHO parental Ca: -5; OX1R antag-1: -3; OX1R antag-2: 9; NTR1 agonist: -1; TAAR1 ag conf: 104*; Ga16 nonsel ag: 47*; TAAR1 desens: 13; Ga16 nonsel ant: -2

How did COC(=O)CCCN1C(=O)c2cccc3cccc(c23)C1=O do in these assays?
TAAR1 ag: 0; TAAR1 antagonist: -11; CHO parental Ca: -15; OX1R antag-1: -23; OX1R antag-2: 33; NTR1 agonist: -1

Results for O=C(Nc1ccccc1)c1cc(C2CCCCN2C(=O)CCc2ccccc2)on1 (stereo unspecified) ?
TAAR1 ag: 6; TAAR1 antagonist: 3

What do the screens show for `O=C(O)CCC(=O)NCC1OCCc2ccccc21` (stereo unspecified)?
TAAR1 ag: 54*; TAAR1 antagonist: 7; CHO parental Ca: -3; OX1R antag-1: 5; OX1R antag-2: 21; NTR1 agonist: 1; TAAR1 ag conf: 16; Ga16 nonsel ag: 2; TAAR1 desens: 13; Ga16 nonsel ant: 8

What do the screens show for `COc1ccc(-c2c(C(=O)c3ccc(Br)cc3)[nH]c(N)c2C(=O)NCCc2c[nH]c3ccccc23)cc1OC`?
TAAR1 ag: 10; TAAR1 antagonist: 44

How did COC(=O)[C@]12C[C@H](CC(=O)NCCCN3CCCC3=O)C(=O)N(CCC3=CCCCC3)C1=C[C@H](C(C)(C)C)O[C@@H]2C do in these assays?
TAAR1 ag: 1; TAAR1 antagonist: -27

How did O=C(Nc1ccc(Cl)cc1C(F)(F)F)c1ccc(Cl)cc1 do in these assays?
TAAR1 ag: 75*; TAAR1 antagonist: 31; CHO parental Ca: 10; OX1R antag-1: -11; OX1R antag-2: 24; NTR1 agonist: 0; TAAR1 ag conf: 20; Ga16 nonsel ag: -1; TAAR1 desens: 19; Ga16 nonsel ant: 9

Results for Cc1nc(NC(=O)c2ccccc2)sc1-c1csc(NCCc2ccccc2)n1 ?
TAAR1 ag: 64*; TAAR1 antagonist: 48; CHO parental Ca: -7; OX1R antag-1: -6; OX1R antag-2: 21; NTR1 agonist: 9; TAAR1 ag conf: 61*; Ga16 nonsel ag: 21*; TAAR1 desens: 58*; Ga16 nonsel ant: 34*

Results for CS(=O)(=O)c1ccc(Cl)c(C(=O)Nc2ccc3nc(N4CCOCC4)sc3c2)c1 ?
TAAR1 ag: 13; TAAR1 antagonist: 14; CHO parental Ca: -18; OX1R antag-1: -17; OX1R antag-2: 8; NTR1 agonist: 0

What do the screens show for `O=C(NCCc1ccccc1)c1ccc(=O)oc1`?
TAAR1 ag: 61*; TAAR1 antagonist: 8; CHO parental Ca: 0; OX1R antag-1: -8; OX1R antag-2: 25; NTR1 agonist: -1; TAAR1 ag conf: 67*; Ga16 nonsel ag: 14*; TAAR1 desens: 12; Ga16 nonsel ant: 4
